Columns and labels:
[1] = tested on: Hepatitis B virus; test: Antiviral activity against wild type HBV in human hepatoma 2.2.15 cells at 10 ug/mL; assay type: functional; settings: HepG2 2.2.15
Outline: (§1)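 HBV-transfected human 2.2.15 cells were treated with compounds. Intracellular HBV DNA was quantified by dot blot hybridization. EC50 is the µM concentration that reduces viral DNA to 50% of untreated infected controls. The fixed-dose value is % inhibition at 10 µg/mL against untreated infected controls. Lamivudine and abacavir served as references.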

[2] = tested on: Duck hepatitis B virus; test: Antiviral activity against duck HBV in primary duck hepatocytes; assay type: functional, organism-based; settings: Hepatocyte
Outline: (§2)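 Primary hepatocyte cultures from congenitally DHBV-infected ducks were exposed to compounds. Intracellular viral DNA was measured by dot blot hybridization. EC50 is the µM concentration that cuts viral DNA to 50% of untreated infected controls. The single-point value is % inhibition of viral DNA at 10 µg/mL against untreated infected controls.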

[3] = tested on: Duck hepatitis B virus; test: Antiviral activity against duck HBV in primary duck hepatocytes at 10 ug/mL; assay type: functional; settings: Hepatocyte; outline: as §2
[4] = tested on: HepG2; test: Cytotoxicity against human HepG2 cell line; assay type: functional
Outline: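 HepG2 cells were exposed to compounds for 3 days and viability was measured. CC50 is the concentration lowering viability by 50% versus untreated control. ">" means 50% was not reached at the highest concentration tested.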

[5] = tested on: Vero; test: Cytotoxicity against Vero cell line; assay type: functional; settings: Chlorocebus sabaeus
Outline: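 Vero cell viability was measured by MTT after 3 days of compound exposure. CC50 is the concentration giving 50% loss of viability versus untreated control. ">" marks values where 50% was not reached at the highest concentration tested.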

[6] = tested on: Hepatitis B virus; test: Antiviral activity against wild type HBV in human hepatoma 2.2.15 cells; assay type: functional, organism-based; settings: HepG2 2.2.15; outline: as §1
[7] = tested on: Hepatitis B virus; test: Antiviral activity against HBV M204I mutant transfected in B1 cell line at 10 ug/mL; assay type: functional
Outline: (§3)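 Mutant-HBV-transfected HepG2 lines: B1 carries M204I, D88 carries L180M/M204V. Cells are exposed to compound at 10 µg/mL. Intracellular viral DNA is quantified by dot blot hybridization. Results are given as percent inhibition of viral DNA relative to untreated infected controls.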

[8] = tested on: Hepatitis B virus; test: Antiviral activity against HBV L180M/M204V mutant transfected in D88 cell line at 10 ug/mL; assay type: functional; outline: as §3
[9] = tested on: Hepatitis B virus; test: Antiviral activity against HBV L180M/M204V mutant transfected in D88 cell line; assay type: functional, organism-based
Outline: (§4)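 HepG2 human hepatoma cells stably transfected with mutant HBV genome: B1 line carries M204I, D88 line carries L180M/M204V. Culture, compound treatment and read-out are as for 2.2.15 cells. Intracellular viral DNA is measured by dot blot hybridization. EC50 is the concentration (µM) that reduces viral DNA to 50% of untreated infected controls.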

[10] = tested on: Hepatitis B virus; test: Antiviral activity against HBV M204I mutant transfected in B1 cell line; assay type: functional, organism-based; outline: as §4
[11] = tested on: Hepatitis C virus; test: Antiviral activity against hepatitis C virus; assay type: functional, organism-based, Hepacivirus hominis

| Compound | EC50 [6] [µM] | EC50 [11] [µM] | inhibition at 10 µg/mL [1] [%] | EC50 [2] [µM] | inhibition at 10 µg/mL [3] [%] | CC50 [4] [µM] | CC50 [5] [µM] | inhibition at 10 µg/mL [7] [%] | inhibition at 10 µg/mL [8] [%] | EC50 [9] [µM] | EC50 [10] [µM] |
| --- | --- | --- | --- | --- | --- | --- | --- | --- | --- | --- | --- |
| Cc1nn(COC(CO)CO)c(=S)[nH]c1=O | – | – | 0 | > 40.4 | 25 | > 404 | > 404 | – | – | – | – |
| Cc1c(Br)c(=O)[nH]c(=O)n1COC(CO)CO | 32.4 | – | 55 | 16.2 | 73 | > 324 | > 324 | 51 | 30 | > 32.4 | 32.4 |
| O=c1[nH]c(=O)n(COC(CO)CO)cc1CO | – | – | 0 | – | 0 | > 406 | > 406 | – | – | – | – |
| Nc1ccn(COC(CO)CO)c(=O)n1 | – | – | 0 | – | 0 | > 465 | > 465 | – | – | – | – |
| Nc1nc(=O)n(COC(CO)CO)cc1F | – | 132 | 0 | > 42.9 | 20 | > 429 | > 429 | – | – | – | – |
| Nc1nc(NC2CC2)c2ncn([C@H]3C=C[C@@H](CO)C3)c2n1 [ABACAVIR] | – | – | – | – | – | – | – | 80 | 72 | – | – |
| O=c1cnn(COC(CO)CO)c(=O)[nH]1 | > 46 | – | 32 | > 46 | 41 | > 460 | > 460 | – | – | – | – |
| Nc1ccn([C@@H]2CS[C@H](CO)O2)c(=O)n1 [LAMIVUDINE] | – | – | 88 | – | 96 | – | – | 45 | 30 | – | > 44 |
| O=c1ccn(COC(CO)CO)c(=O)[nH]1 | – | – | 0 | – | 0 | > 462 | > 462 | – | – | – | – |
| O=c1[nH]c(=O)n(COC(CO)CO)cc1Cl | 20 | – | 60 | 4 | 69 | > 400 | > 400 | 56 | 40 | > 40 | 20 |
| COc1nc(=O)n(COC(CO)CO)cc1Br | > 32.3 | – | 35 | > 32.3 | 45 | > 323 | > 323 | – | – | – | – |
| Cc1cc(=O)[nH]c(=O)n1COC(CO)CO | – | – | 0 | > 43.4 | 27 | > 434 | > 434 | – | – | – | – |

The next lines start with results.

| EC50 [6] [µM] | EC50 [11] [µM] | Compound | inhibition at 10 µg/mL [1] [%] | EC50 [2] [µM] | inhibition at 10 µg/mL [3] [%] | CC50 [4] [µM] | CC50 [5] [µM] | inhibition at 10 µg/mL [7] [%] | inhibition at 10 µg/mL [8] [%] | EC50 [9] [µM] | EC50 [10] [µM] |
| --- | --- | --- | --- | --- | --- | --- | --- | --- | --- | --- | --- |
| > 42.7 | – | O=c1[nH]c(=O)n(COC(CO)CO)cc1F | 26 | > 42.7 | 24 | > 427 | > 427 | – | – | – | – |
| > 41 | – | CCc1cn(COC(CO)CO)c(=O)[nH]c1=O | 30 | > 41 | 35 | > 410 | > 410 | – | – | – | – |
| > 38.4 | – | O=c1[nH]c(=O)n(COC(CO)CO)cc1CCO | 28 | > 38.4 | 25 | > 384 | > 384 | – | – | – | – |
| > 28 | – | Cc1c(I)c(=O)[nH]c(=O)n1COC(CO)CO [IODMETACYCLUR] | 38 | > 28 | 44 | > 280 | > 280 | – | – | – | – |
| > 43.4 | – | Cc1cn(COC(CO)CO)c(=O)[nH]c1=O | 37 | > 43.4 | 45 | > 434 | > 434 | – | – | – | – |
| 30 | – | O=c1[nH]c(=O)n(COC(CO)CO)cc1/C=C/Br | 53 | 3 | 75 | > 311 | > 311 | – | – | – | – |
| > 38.3 | – | O=c1[nH]c(=O)n(COC(CO)CO)cc1[N+](=O)[O-] | 40 | > 38.3 | 45 | > 383 | > 383 | – | – | – | – |
| > 33.8 | – | O=c1[nH]c(=O)n(COC(CO)CO)cc1Br | 40 | > 33.8 | 48 | > 338 | > 338 | – | – | – | – |
| > 43.2 | – | Nc1cn(COC(CO)CO)c(=O)[nH]c1=O | 30 | > 43.2 | 37 | > 432 | > 432 | – | – | – | – |
| > 43.2 | – | Cc1nn(COC(CO)CO)c(=O)[nH]c1=O | 37 | > 43.2 | 45 | > 432 | > 432 | – | – | – | – |
